Results published in ChEMBL document CHEMBL1132188, “Probes for narcotic receptor mediated phenomena. 26. Synthesis and biological evaluation of diarylmethylpiperazines and diarylmethylpiperidines as novel, nonpeptidic delta opioid receptor ligands” (J Med Chem, 1999).

Assays:
[1] = target: T1, Delta-type opioid receptor (Rattus norvegicus, UniProt P33533); assay: In vitro binding affinity to Opioid receptor delta 1 in rat brain membranes by [3H]DADLE (Tyr-D-Ala-Gly-Phe-D-Leu) displacement.; assay type: cell membranes
T1 sequence (P33533 whole entry): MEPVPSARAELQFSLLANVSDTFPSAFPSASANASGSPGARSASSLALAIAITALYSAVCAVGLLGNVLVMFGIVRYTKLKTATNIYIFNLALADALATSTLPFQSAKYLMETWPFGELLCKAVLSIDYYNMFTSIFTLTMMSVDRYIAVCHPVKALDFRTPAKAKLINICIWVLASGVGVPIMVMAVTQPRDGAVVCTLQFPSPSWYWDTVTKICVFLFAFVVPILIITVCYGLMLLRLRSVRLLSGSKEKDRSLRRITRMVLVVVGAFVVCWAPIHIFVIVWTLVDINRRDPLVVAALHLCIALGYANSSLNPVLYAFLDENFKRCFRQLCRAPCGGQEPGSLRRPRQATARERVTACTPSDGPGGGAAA
How it was run: (§1)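 [3H]DADLE (2 nM) was bound to daily-prepared rat brain membranes for 2 h at 25 °C in 50 mM Tris-HCl pH 7.4 with 100 mM choline chloride, 3 mM MnCl2, DAMGO to block mu sites, and protease inhibitor cocktail. Nonspecific binding was defined with 20 µM levallorphan. Ten drug concentrations were run twice. Ki from IC50 by Cheng–Prusoff.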

[2] = target: T2, Kappa-type opioid receptor (Cavia porcellus, UniProt P41144); assay: In vitro radioligand binding assay, for inhibition of [3H]U-69593 binding to Opioid receptor kappa 1, in guinea pig brain membranes, at highest concentration of 8000 nM tested; assay type: cell membranes
T2 sequence (P41144 whole entry): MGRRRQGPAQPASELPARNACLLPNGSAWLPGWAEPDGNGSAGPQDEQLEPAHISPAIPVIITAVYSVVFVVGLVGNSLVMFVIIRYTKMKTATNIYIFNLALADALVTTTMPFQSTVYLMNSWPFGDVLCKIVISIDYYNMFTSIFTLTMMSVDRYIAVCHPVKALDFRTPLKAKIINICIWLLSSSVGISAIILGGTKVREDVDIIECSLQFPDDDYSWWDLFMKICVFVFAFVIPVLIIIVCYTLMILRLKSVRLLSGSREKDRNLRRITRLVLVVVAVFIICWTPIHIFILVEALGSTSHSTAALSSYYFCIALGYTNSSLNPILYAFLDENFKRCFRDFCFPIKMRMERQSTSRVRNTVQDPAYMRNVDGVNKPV
How it was run: (§2)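 Guinea pig brain membranes were homogenised in ice-cold 10 mM Tris-HCl pH 7.0, centrifuged twice at 30000g, and resuspended in 50 mM Tris-HCl pH 7.4. [3H]U69,593 (2 nM) was incubated 2 h at 25 °C with protease inhibitor cocktail and 1 µg/mL captopril. Nonspecific binding was defined with 1 µM U69,593. Ten drug concentrations were run twice. Ki = IC50/(1+[L]/Kd).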

[3] = target: T3, Mu-type opioid receptor (Rattus norvegicus, UniProt P33535); assay: In vitro radioligand binding assay, for inhibition of [3H]DAMGO (Tyr-D-Ala-Gly-(Me)-Phe-Gly-ol) binding to Opioid receptor mu 1 in rat brain membranes at highest concentration of 6300 nM tested; assay type: cell membranes
T3 sequence (P33535 whole entry): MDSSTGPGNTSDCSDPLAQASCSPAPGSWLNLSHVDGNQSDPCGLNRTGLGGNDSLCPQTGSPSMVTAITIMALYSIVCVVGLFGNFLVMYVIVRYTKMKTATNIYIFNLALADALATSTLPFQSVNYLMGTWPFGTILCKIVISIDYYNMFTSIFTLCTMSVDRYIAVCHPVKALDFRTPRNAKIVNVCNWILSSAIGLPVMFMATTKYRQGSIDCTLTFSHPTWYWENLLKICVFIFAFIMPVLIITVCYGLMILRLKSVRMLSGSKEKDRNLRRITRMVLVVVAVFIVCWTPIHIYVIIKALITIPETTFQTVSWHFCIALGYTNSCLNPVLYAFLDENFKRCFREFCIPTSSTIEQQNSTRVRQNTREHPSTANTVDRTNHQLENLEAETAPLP
How it was run: (§3)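 Rat brain membranes prepared daily: homogenised in ice-cold 10 mM Tris-HCl pH 7.0, centrifuged twice at 30000g for 10 min, resuspended in 50 mM Tris-HCl pH 7.4. Incubation 2 h at 25 °C in 50 mM Tris-HCl pH 7.4 with protease inhibitor cocktail. Nonspecific binding was defined with 20 µM levallorphan. Ten drug concentrations were run twice. Ki = IC50/(1+[L]/Kd).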

[4] = Ki ratio of mu to delta receptor
[5] = target: T3, Mu-type opioid receptor; assay: In vitro radioligand binding assay, for inhibition of [3H]DAMGO (Tyr-D-Ala-Gly-(Me)-Phe-Gly-ol) binding to Opioid receptor mu 1 in rat brain membranes at highest concentration of 6800 nM tested; assay type: cell membranes; how it was run: as §3
[6] = target: T2, Kappa-type opioid receptor; assay: In vitro radioligand binding assay, for inhibition of [3H]U-69593 binding to Opioid receptor kappa 1, in guinea pig brain membranes, at highest concentration of 7000 nM tested; assay type: cell membranes; how it was run: as §2
[7] = target: T3, Mu-type opioid receptor; assay: In vitro radioligand binding assay, for inhibition of [3H]DAMGO (Tyr-D-Ala-Gly-(Me)-Phe-Gly-ol) binding to Opioid receptor mu 1 in rat brain membranes at highest concentration of 5600 nM tested; assay type: cell membranes; how it was run: as §3
[8] = target: T1, Delta-type opioid receptor; assay: In vitro radioligand binding assay, for inhibition of [3H]DADLE (Tyr-D-Ala-Gly-Phe-D-Leu) binding to Opioid receptor delta 1, in rat brain membranes at highest concentration of 1700 nM tested; assay type: cell membranes; how it was run: as §1
[9] = target: Delta-type opioid receptor (Mus musculus, UniProt P32300); assay: Agonist activity using electrically induced smooth muscle contraction of mouse vas deferens.; assay type: functional
Delta-type opioid receptor (Mus musculus, UniProt P32300), sequence (P32300 whole entry): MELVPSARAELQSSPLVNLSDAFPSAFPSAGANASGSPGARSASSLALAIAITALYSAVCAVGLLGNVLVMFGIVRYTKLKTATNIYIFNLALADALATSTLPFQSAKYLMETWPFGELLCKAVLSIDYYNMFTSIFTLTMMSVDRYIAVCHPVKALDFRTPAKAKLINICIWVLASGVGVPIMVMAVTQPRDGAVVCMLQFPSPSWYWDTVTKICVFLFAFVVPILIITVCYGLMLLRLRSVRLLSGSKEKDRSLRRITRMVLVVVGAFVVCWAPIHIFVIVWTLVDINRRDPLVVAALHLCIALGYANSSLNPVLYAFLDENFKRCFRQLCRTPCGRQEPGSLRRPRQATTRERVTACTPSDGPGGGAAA

[10] = target: Mu-type opioid receptor (Cavia porcellus, UniProt P97266); assay: Agonist activity using strips of guinea pig ileum longitudinal muscle myenteric plexus.; assay type: functional, tissue-based
Mu-type opioid receptor (Cavia porcellus, UniProt P97266), sequence (P97266 whole entry): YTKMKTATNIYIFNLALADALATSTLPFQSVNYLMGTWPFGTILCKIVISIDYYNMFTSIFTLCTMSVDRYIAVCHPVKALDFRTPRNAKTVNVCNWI
How it was run: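 Longitudinal muscle–myenteric plexus strips from male Hartley guinea pigs (250–500 g) at 1 g tension in Krebs bicarbonate, 37 °C, 95% O2/5% CO2. Transmural stimulation at 0.1 Hz, 0.4 ms pulses, supramaximal voltage. Cumulative agonist doses; % inhibition of contraction height. IC50 by nonlinear least squares.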

[11] = IC50 ratio of mu to delta receptor
[12] = target: T2, Kappa-type opioid receptor; assay: In vitro radioligand binding assay, for inhibition of [3H]U-69593 binding to Opioid receptor kappa 1, in guinea pig brain membranes.; assay type: cell membranes; how it was run: as §2
[13] = target: T3, Mu-type opioid receptor; assay: In vitro radioligand binding assay, for inhibition of [3H]DAMGO (Tyr-D-Ala-Gly-(Me)-Phe-Gly-ol) binding to Opioid receptor mu 1 in rat brain membranes.; assay type: cell membranes; how it was run: as §3
[14] = target: T3, Mu-type opioid receptor; assay: In vitro radioligand binding assay, for inhibition of [3H]-DAMGO (Tyr-D-Ala-Gly-(Me)-Phe-Gly-ol) binding to Opioid receptor mu 1 in rat brain membranes at highest concentration of 6600 nM tested; assay type: cell membranes; how it was run: as §3

| Structure (SMILES) | Ki [1] | Ki [2] | Ki ratio [4] | Ki [5] | also measured |
| --- | --- | --- | --- | --- | --- |
| CCN(CC)C(=O)c1ccc(C(c2cccc(OC)c2)C2CCN(C)CC2)cc1 (stereo not drawn) | 0.328 µM | 10 µM | > 15 |  | Ki [3]: 10 µM |
| CCN(CC)C(=O)c1ccc(C(c2ccccc2)N2CCNCC2)cc1 (stereo not drawn) | 0.00485 µM |  | > 1400 | 10 µM |  |
| CCN(CC)C(=O)c1ccc(C(c2ccccc2)N2CCN(C)CC2)cc1 (stereo not drawn) | 0.0432 µM |  | > 130 |  | Ki [6]: 10 µM; Ki [7]: 10 µM |
| CCCN1CCN(C(c2ccccc2)c2ccc(C(=O)N(CC)CC)cc2)CC1 (stereo not drawn) | 0.0442 µM |  | > 150 | 10 µM | Ki [6]: 10 µM |
| C=CCN1CCC(C(c2ccc(C(=O)N(CC)CC)cc2)c2cccc(OC)c2)CC1 (stereo not drawn) | 0.027 µM | 10 µM | > 200 |  | Ki [3]: 10 µM |
| CCN(CC)C(=O)c1ccc(C(c2ccccc2)N2CCCCC2)cc1 (stereo not drawn) |  |  | > 4 | 10 µM | Ki [8]: 3 µM; Ki [6]: 10 µM |
| CCN(CC)C(=O)c1ccc(C(c2cccc(OC)c2)C2CCNCC2)cc1 (stereo not drawn) | 0.02 µM | 10 µM | > 300 |  | Ki [3]: 10 µM |
| CCN(CC)C(=O)c1ccc(C(c2ccccc2)N2CCN(Cc3ccccc3)CC2)cc1 (stereo not drawn) | 0.00148 µM |  | > 4500 | 10 µM | IC50 [9]: 0.0257 µM; Ki [6]: 2 µM; IC50 [10]: 9.85 µM; Ratio [11]: 382 |
| CCN(CC)C(=O)c1ccc(C(NCCN(C)C)c2cccc(OC)c2)cc1 (stereo not drawn) | 0.622 µM | 10 µM | > 10 | 10 µM |  |
| CCN(CC)C(=O)c1ccc(C(=C2CCN(Cc3ccccc3)CC2)c2cccc(OC)c2)cc1 | 0.012 µM |  | > 500 |  | Ki [12]: 7.65 µM; Ki [3]: 10 µM |
| CCN(CC)C(=O)c1ccc(C(=C2CCNCC2)c2cccc(OC)c2)cc1 | 0.005 µM | 10 µM | > 1200 |  | IC50 [9]: 0.125 µM; IC50 [10]: 27.7 µM; Ki [3]: 10 µM; Ratio [11]: 220 |
| CCN(CC)C(=O)c1ccc(C(c2cccc(OC)c2)N(C)CCN(C)C)cc1 (stereo not drawn) | 0.248 µM | 10 µM | > 20 | 10 µM |  |
| CCN(CC)C(=O)c1ccc(C(OCCN(C)C)c2cccc(OC)c2)cc1 (stereo not drawn) | 0.258 µM | 10 µM | > 20 | 10 µM |  |
| CCN(CC)C(=O)c1ccc(C(c2ccccc2)N2CCOCC2)cc1 (stereo not drawn) |  |  | > 4 | 10 µM | Ki [8]: 3 µM; Ki [6]: 10 µM |
| C=CCN1C[C@H](C)N([C@@H](c2ccccc2)c2ccc(C(=O)N(CC)CC)cc2)C[C@H]1C | 0.0005 µM |  | > 3600 |  | Ki [12]: 3 µM; Ki [13]: 3 µM; Ratio [11]: 813 |
| C=CCN1CCN(C(c2ccccc2)c2ccc(C(=O)N(CC)CC)cc2)CC1 (stereo not drawn) | 0.0105 µM |  | > 600 |  | Ki [14]: 10 µM |
| C=CCN1CCN(C(c2ccc(C(=O)N(CC)CC)cc2)c2cccc(OC)c2)CC1 (stereo not drawn) | 0.027 µM |  | > 230 |  | IC50 [9]: 0.0331 µM; Ki [12]: 10 µM; IC50 [10]: 20.3 µM; Ki [13]: 10 µM; Ratio [11]: 610 |
| C=CCN1C[C@H](C)N([C@H](c2ccc(C(=O)N(CC)CC)cc2)c2cccc(OC)c2)C[C@H]1C [SNC-80] |  |  |  |  | Ki [12]: 11.7 µM; Ki [13]: 3.97 µM |
